Results on six compounds are retold here after ChEMBL document CHEMBL1149737, “Brominated polyacetylenic acids from the marine sponge Xestospongia muta: inhibitors of HIV protease” (J Nat Prod, 1992).

Active and inactive are the calls of the source. The calls are words filed in the database; no cut-off is given here.

The species named for one test is Sus scrofa. The test can be described thus: Inhibition of pig malic dehydrogenase at 100 ug/ml.
Another test has as its target Protease (Human immunodeficiency virus 1, UniProt Q9YQ12). As to the kind of experiment: Inhibition of HIV1 protease-mediated proteolysis of rabbit muscle lactate dehydrogenase by spectrophotometry. Format: single protein. A digest of the protocol:
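Purified HIV-1 protease (0.8 µg) with rabbit muscle LDH (0.5–2 mg/ml) in 80 mM Na acetate pH 4.7, 1 mM EDTA, 1 mM DTT, 0.2 M NaCl, 37°, 10–60 min. Aliquots were diluted into 0.1 M K phosphate pH 7.0, 30 min RT. Residual LDH was read as NADH loss at 340 nm (7.6 mM pyruvate, 0.2 mM NADH, 37°) from initial slopes. Controls lacked protease.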

Another test concerns MOLT-4. As to the kind of experiment: Cytotoxicity against human MOLT4 cells. Format: functional, cell-based.
The target of test [1] is T1, ATP-citrate synthase (Rattus norvegicus) (UniProt P16638).
T1 sequence (whole entry): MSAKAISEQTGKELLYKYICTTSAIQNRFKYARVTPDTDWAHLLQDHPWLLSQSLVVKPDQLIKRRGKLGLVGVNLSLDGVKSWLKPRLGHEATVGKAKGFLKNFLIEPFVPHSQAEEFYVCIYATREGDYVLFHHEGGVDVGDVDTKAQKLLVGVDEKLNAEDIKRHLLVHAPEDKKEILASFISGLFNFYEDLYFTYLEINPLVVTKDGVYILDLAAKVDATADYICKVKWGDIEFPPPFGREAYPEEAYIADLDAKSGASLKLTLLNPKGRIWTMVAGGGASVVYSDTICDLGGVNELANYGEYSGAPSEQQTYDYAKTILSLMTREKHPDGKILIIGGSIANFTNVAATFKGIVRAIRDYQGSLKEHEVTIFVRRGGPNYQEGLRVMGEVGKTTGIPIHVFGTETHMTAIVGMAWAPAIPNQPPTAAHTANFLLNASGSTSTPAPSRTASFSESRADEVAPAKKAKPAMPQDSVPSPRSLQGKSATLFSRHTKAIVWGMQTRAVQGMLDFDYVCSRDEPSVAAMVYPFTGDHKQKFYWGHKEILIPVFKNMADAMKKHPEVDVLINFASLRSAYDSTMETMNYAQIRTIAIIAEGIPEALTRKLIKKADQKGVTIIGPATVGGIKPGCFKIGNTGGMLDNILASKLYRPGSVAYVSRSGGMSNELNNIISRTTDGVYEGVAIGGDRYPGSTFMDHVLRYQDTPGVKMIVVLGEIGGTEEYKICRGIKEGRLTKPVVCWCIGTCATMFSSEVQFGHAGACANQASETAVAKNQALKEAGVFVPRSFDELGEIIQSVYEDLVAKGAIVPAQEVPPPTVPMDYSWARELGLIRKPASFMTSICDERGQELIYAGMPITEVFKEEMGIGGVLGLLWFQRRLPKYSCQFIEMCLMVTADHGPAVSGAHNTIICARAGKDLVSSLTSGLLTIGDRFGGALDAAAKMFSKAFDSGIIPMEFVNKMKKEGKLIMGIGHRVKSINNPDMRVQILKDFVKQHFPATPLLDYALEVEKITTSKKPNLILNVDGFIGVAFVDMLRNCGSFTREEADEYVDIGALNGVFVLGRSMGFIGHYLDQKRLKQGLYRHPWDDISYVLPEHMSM
As to the kind of experiment: Inhibition of rat ATP citrate lyase at 100 ug/ml.

Chain of Protease (Q9YQ12 whole entry): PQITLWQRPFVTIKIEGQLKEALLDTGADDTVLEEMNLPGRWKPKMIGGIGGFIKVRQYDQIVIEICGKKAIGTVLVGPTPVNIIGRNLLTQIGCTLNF

`O=C(O)CCCC#C/C=C/CCCC/C=C/C#C/C=C/Br`: the outcome (in the test listed under Sus scrofa; in test [1]) was inactive. This compound displayed an IC50 against Protease of 10 µM. Also, in the test on MOLT-4, the outcome was Active.

Take `O=C(O)CCCC#CC#C/C=C/CC/C=C/C#C/C=C/Br`: the outcome (in the test filed under Sus scrofa; in test [1]) was inactive. This compound had a half-inhibitory concentration (IC50) on Protease of 6 µM. Besides, the result in the test on MOLT-4 was Active.

With `COC(=O)CCCC#CC#C/C=C/CCCCCC/C=C/Br`, the result (in the test filed under Sus scrofa; in test [1]) was inactive. In addition, at Protease, the concentration for half-maximal inhibition (IC50) came to 10 µM. Further, the outcome in the test with MOLT-4 was Active.

Turning to `O=C(O)CCCC#CC#C/C=C/CCCCCC/C=C/Br`, the outcome (in the test filed under Sus scrofa; in test [1]) was inactive. At Protease, this compound registered a half-inhibitory concentration (IC50) of 12 µM. Also, the result in the test on MOLT-4 was Active.

Turning to `O=C(O)CCCC#CC#C/C=C/CCCCC#C/C=C/Br`, the outcome (in the test listed under Sus scrofa; in test [1]) was inactive. Also, inhibition on Protease was half-maximal at 8 µM (IC50). For the same compound, in the test on MOLT-4, the result was Active.

As to `O=C(O)CCCC#CC#C/C=C/CCCC/C=C/C#CBr`, the result (in the test listed under Sus scrofa; in test [1]) was inactive. This compound returned an IC50 on Protease of 7 µM. Also, the result with MOLT-4 was Active.
